# STAT3 blocker = inhibitors of IL-6 induced STAT3 signaling | U3A cells, IL-6 STAT3-luciferase reporter, luminescence; host cell line lacks STAT1 | hit rate 0.89% among 190,000 | inhibition, % at 5.5 µM | AID 862;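 active means inhibition above the mean inhibition across all screened compounds plus 3 SD, cut at about 44% in these data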;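 further: 0% = DMSO only wells and 100% = 100 µM nifuroxazide control wells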
# STAT1 blocker = STAT1 signaling inhibition; NIH 3T3 STAT1-luciferase reporter, IFN-gamma, luminescence; inhibition, % at 5.5 µM; hit rate 0.35% among 200,000; AID 920;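 active means inhibition above a set limit, the mean inhibition across all tested compounds plus 3 SD, cut at about 34% in these data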;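 further: 0% = IFN-gamma with DMSO and 100% = IFN-gamma with 300 µM nifuroxazide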
# STAT1 act = STAT1 signaling activation | NIH 3T3 STAT1-luciferase reporter, IFN-gamma, luminescence; 100% = IFN-gamma alone, no compound | activation (% of control), % at 5.5 µM | hit rate 2.6% among 200,000 | AID 932;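 active means activation above the screen-wide mean activation plus 3 SD, cut at about 130% in these data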;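 further: raw ratio to IFN-gamma control signal so 100% means no change and 0% no light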
# KCC2 mod = modulates chloride dependent transport by human KCC2 | B-score of Tl+ flux slope (higher = more flux/activation; lower = inhibition) at 10 µM | Q9H2X9 | KCC2 cells, thallium flux FluoZin-2 fluorescence | hit rate 2.2% among 190,000;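 active means thallium flux slope and its plate-corrected score both differing from the plate sample mean at a set confidence after two filtering rounds, in either direction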;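 further: slope of fluorescence scaled to starting intensity during 10 to 20 s after thallium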
# STAT3 activator = increases IL-6 driven STAT3 reporter signal. activation (% of control), % at 5.6 µM. U3A cells, IL-6 STAT3-luciferase reporter, luminescence; 100% = signal with IL-6 EC80 alone. hit rate 0.91% among 190,000;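 active means activation above the screen-wide mean of compound activation plus 3 SD, cut at about 130% in these data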;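 further: 0% = background luminescence of wells with medium and substrate only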
#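 system = STAT3-luciferase reporter U3A cells | reagent = IL-6 stimulus at 33 ng/mL final | timing = 1 h compound pre-exposure, 6 h IL-6 stimulation, 37 °C | measured by = luminescence | evaluation = % activation versus median of IL-6-stimulated wells | control set = IL-6-only wells as 100% reference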
# HSV replic up = increases HSV replication in cells; HSV replication augmentation in cells, fold increase; maximum fold increase; hit rate 0.005% among 220,000; in the data active means maximum fold increase above about 1.5; inconclusive means no clear call, values can overlap the other calls; tested in PC3 cells
# KCC2 sec1 = KCC2 (human) modulation, secondary assay; normalised thallium flux (F/F0 slope) at 10 µM; hit rate 15% among 3,700; AID 1713; HEK293-KCC2, thallium flux, FluoZin2 fluorescence; active compounds read high; shares compounds with KCC2 mod;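 active means thallium flux slope above the same plate's solvent-only control mean plus 3 SD; inconclusive means the two replicate wells disagree; inactive means no significant difference from solvent-only control wells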
# KCC2 bumet counter = bumetanide-insensitive thallium flux in KCC2 cells with ouabain, counter-screen; hit rate 49% among 3,700; shares compounds with KCC2 mod; normalized thallium flux at 10 µM; HEK293-KCC2 + bumetanide/ouabain, thallium flux FluoZin2; active compounds read high; AID 1714;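 active means thallium entry rate above the same plate's blocked-transporter control wells by more than 3 SD; inconclusive means the two repeat wells disagree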;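 further: raw slope of fluorescence over initial fluorescence between 10 and 20 s after thallium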
# KCC2 secondary2 = confirmation of human KCC2 transport modulators | shares compounds with KCC2 mod | HEK293-KCC2, thallium flux FluoZin2 fluorescence; actives lie on both sides; F/F0 rise rate, 10–20 s post-thallium | normalized thallium flux at 10 µM | hit rate 23% among 3,700 | AID 1715;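 active means thallium flux slope more than 3 SD above or below the plate's solvent-only control mean, mostly below; inconclusive means the two repeat wells disagreed; inactive means no significant shift from solvent-only controls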;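 further: raw slope with 0.1% DMSO as baseline and bumetanide as block control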
# HEK counter1 = acts in parental HEK cells, KCC2 counter-screen. shares compounds with KCC2 mod. HEK293 parental cells, thallium flux FluoZin2, ouabain; baseline-ratio fluorescence slope, 10–20 s after thallium. thallium flux rate (normalised fluorescence) at 10 µM. hit rate 46% among 3,700. AID 1716;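 active means thallium flux rate significantly above the same plate's solvent-only control wells, beyond their mean plus 3 SD; inconclusive means the two replicate wells gave conflicting results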
# KCC2 retest ouab = modulates human KCC2 on retest with ouabain; shares compounds with KCC2 mod; HEK293-KCC2, thallium flux FluoZin2 fluorescence; bidirectional: low = inhibitor, high = activator; raw Tl+ flux slope (below DMSO = inhibition, above = activation) at 10 µM; hit rate 48% among 3,700;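 active means thallium flux slope beyond 3 SD from same-plate DMSO control mean in most replicates, usually higher, sometimes lower; inconclusive means repeat tests gave conflicting results; inactive means no significant difference from controls in most replicates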;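 further: slope of initial-normalized fluorescence between seconds 10 and 20 after thallium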
# HEK counter2 = acts in parental HEK cells, second KCC2 counter-screen | HEK293 parental, thallium flux FluoZin-2 fluorescence slope | hit rate 33% among 3,700 | AID 1718 | shares compounds with KCC2 mod | thallium flux slope at 10 µM;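 active means thallium flux slope above the same plate's solvent-control mean plus 3 SD in both duplicate wells; inconclusive means duplicate wells that disagreed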;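 further: run without ouabain in cells lacking the KCC2 cotransporter; slope of fluorescence scaled to its starting value between 10 and 20 s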
# The depositor's hits bear a star; i = inactive; ? = inconclusive; · = no result given. This is a sample that favours compounds with a hit; in the whole collection about 5.5% have one here.
SMILES,STAT3 blocker,STAT1 blocker,STAT1 act,KCC2 mod,STAT3 activator,HSV replic up,KCC2 sec1,KCC2 bumet counter,KCC2 secondary2,HEK counter1,KCC2 retest ouab,HEK counter2
O=C(CCn1nc(-c2ccc(Cl)cc2)c2ccccc2c1=O)Nc1cccnc1,5,13,86,-1.3,98,i,·,·,·,·,·,·
COc1ccc(N(CC(=O)Nc2ccc(C)c(C)c2)S(=O)(=O)c2c(C)n[nH]c2C)cc1,12,-1,101,·,96,·,0.0067,?,0.026*,0.007,?,0.011
O=C1OCCC1Sc1nc2cc(Cl)ccc2s1 (centres undefined),4,-9,110,-1.8,100,i,·,·,·,·,·,·
COc1ccccc1C(=O)NNC(=O)C(=O)NC(C)C,-17,-7,105,4.3*,116,i,0.014*,0.02*,0.029,0.011*,?,0.011*
O=C(CSc1ccc(-c2ccccc2)nn1)c1ccccc1,18,-27,124,-4.1*,86,i,0.0053,?,0.022*,0.0086,?,0.011
O=c1/c(=C\c2cccnc2)sc2nc3ccccc3n12,-5,-27,125,·,108,i,·,·,·,·,·,·
COCCNC(=S)N/N=C(\C)c1ccc(Cl)s1,·,·,·,32*,·,i,0.014*,0.06*,0.033,0.02*,0.039*,0.012*
COc1ccc(C(=O)C2CCCN(C(=O)c3noc4c3CCCC4)C2)c(C)c1 (centres undefined),6,7,92,·,98,i,0.0064,0.004,0.028,?,0.017,0.01
Cc1ccc(-n2[nH]c(C)c(/C=N/c3ccccn3)c2=O)cc1,-9,2,98,·,112,i,·,·,·,·,·,·
CCc1ccc(N2C(=O)CN(Cc3cccs3)C2=S)cc1,19,-7,104,0.65,86,i,·,·,·,·,·,·
CCOC(=O)N1CCN(C(=O)CSCC(=O)Nc2nc(-c3ccc(OC)cc3)cs2)CC1,18,4,97,-0.46,88,i,·,·,·,·,·,·
C=CCn1c(-c2cc(-c3ccc(C)cc3)nc3ccccc23)n[nH]c1=S,5,0,100,36*,98,i,0.015*,0.11*,0.032,0.031*,0.052*,0.012*
CCOC(=O)c1sc2nc(C)[nH]c(=S)c2c1C,14,-12,110,200*,89,i,0.054*,0.15*,0.052*,0.11*,0.12*,0.05*
Oc1ccc(-c2nc(-c3ccc(O)c(O)c3)cs2)cc1,-11,6,95,-3.5*,115,i,0.0095,0.0075,?,0.0062,0.014*,0.01
CCOC(=O)c1ccc(NC(=S)NC(=O)c2nn(CC)cc2Br)cc1,1,2,98,6*,100,i,0.011,0.0097*,0.034,0.0092*,0.025,0.012*
Cc1ccc(C2CC2c2n[nH]c(=S)n2-c2cccc(Cl)c2)cc1 (centres undefined),4,4,97,5.6*,98,i,0.0077,0.027*,0.03,0.011*,?,0.0099
COc1ccc(C(=O)N2CCC(O)(c3ccc(Cl)cc3)CC2)cc1OC,·,·,·,0.89,·,i,·,·,·,·,·,·
